# Data: article PMC4740292 (EBioMedicine, 2015)
# Read-outs that look alike come from different tables or passages of the source.
# What was measured:
# HCVcc-Luc = assay: Time-of-addition assay, HCVcc-Luc on Huh7.5.1 cells; type: cell-based, Hepatitis C virus; details: 2 μM for 3 h, added at indicated time points
# How it was run: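 Huh7.5.1 cells inoculated with HCVcc-Luc at 37 °C for 3 h. At set time points, test compound at 2 μM (or DMSO) added for 3 h, then removed. Cells kept a further 48 h at 37 °C before luciferase readout. Mean of n = 3 with s.d.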
# [1] = system: JFH-1 genotype 2a infectious virus (HCVcc); details: for TI (CC50/EC50) / EC50 / HCVcc infection / HCV entry inhibition (in words): Huh7.5.1
# Huh7.5.1 cells = assay: Cytotoxicity; type: cell-based, human
# [2] = Human liver microsomal stability assay; type: in vitro ADME; details: both, human liver microsomes, pH 7.4
# [3] = system: HCV replicon cell line 2-3(+); assay: HCV replicon cell line 2-3; type: cell-based, Hepatitis C virus (Genotype 1b); details: 20 nM, 24, 48 or 72 hours, replicon cells
# PHB1, PHB2, CRaf, Ras = PHB1, PHB2, CRaf, Ras (Homo sapiens, UniProt P35232+Q99623); assay: Western blotting of cellular PHB1, PHB2, CRaf and Ras in Huh7.5.1 cells; type: cell-based; details: 20 nM, 1, 2 and 3 days
# Sequence of PHB1, PHB2, CRaf, Ras (P35232 2-272 limits assumed): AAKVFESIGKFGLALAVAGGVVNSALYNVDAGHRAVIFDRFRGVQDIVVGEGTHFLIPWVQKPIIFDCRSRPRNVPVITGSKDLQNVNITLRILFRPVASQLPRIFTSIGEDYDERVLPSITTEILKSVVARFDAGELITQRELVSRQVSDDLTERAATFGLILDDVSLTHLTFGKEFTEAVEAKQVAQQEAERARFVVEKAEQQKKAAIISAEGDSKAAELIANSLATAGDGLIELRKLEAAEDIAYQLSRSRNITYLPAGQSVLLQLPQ
# Sequence of PHB1, PHB2, CRaf, Ras (Q99623 2-299 limits assumed): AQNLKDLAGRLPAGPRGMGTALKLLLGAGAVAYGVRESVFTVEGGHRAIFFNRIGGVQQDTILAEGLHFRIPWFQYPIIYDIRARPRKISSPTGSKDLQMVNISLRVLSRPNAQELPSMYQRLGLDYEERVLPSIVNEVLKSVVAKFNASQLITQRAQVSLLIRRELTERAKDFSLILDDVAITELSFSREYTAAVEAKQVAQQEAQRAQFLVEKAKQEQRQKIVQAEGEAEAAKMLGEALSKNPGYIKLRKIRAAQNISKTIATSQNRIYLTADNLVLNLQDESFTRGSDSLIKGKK
# PHB-CRaf interaction = PHB-CRaf interaction (Homo sapiens, UniProt P35232+Q99623); assay: Co-IP of Flag-CRaf and V5-tagged PHB1 & 2 in 293T cells; type: cell-based; details: 20 nM
# Sequence of PHB-CRaf interaction (P35232 whole entry): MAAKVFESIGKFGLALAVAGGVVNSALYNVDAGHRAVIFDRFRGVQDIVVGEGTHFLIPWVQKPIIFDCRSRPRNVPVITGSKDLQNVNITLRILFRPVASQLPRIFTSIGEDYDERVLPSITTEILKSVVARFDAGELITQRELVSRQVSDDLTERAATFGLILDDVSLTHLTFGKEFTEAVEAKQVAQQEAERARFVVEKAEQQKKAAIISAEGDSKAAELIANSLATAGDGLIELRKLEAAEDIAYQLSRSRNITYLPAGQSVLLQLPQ
# Sequence of PHB-CRaf interaction (Q99623 whole entry): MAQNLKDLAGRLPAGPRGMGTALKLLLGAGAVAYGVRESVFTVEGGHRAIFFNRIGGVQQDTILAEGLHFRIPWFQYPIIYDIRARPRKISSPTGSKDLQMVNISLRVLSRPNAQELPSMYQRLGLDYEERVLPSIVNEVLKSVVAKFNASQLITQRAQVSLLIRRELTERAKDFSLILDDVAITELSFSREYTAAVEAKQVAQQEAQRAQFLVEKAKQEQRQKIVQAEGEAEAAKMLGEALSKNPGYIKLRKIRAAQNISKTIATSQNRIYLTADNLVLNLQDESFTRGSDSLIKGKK
# How it was run: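 Flag-CRaf and V5-tagged PHB1 and PHB2 co-expressed in 293T cells by co-transfection. Cells left untreated or exposed to test compound at 20 nM, then immunoprecipitated with anti-Flag antibody. Co-precipitated PHB1/PHB2 and CRaf detected by immunoblotting.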
# cell surface PHB1 and 2 = cell surface PHB1 and 2 (Homo sapiens, UniProt P35232+Q99623); assay: Cell surface biotinylation assay, Huh7.5.1 cells; type: cell-based; details: 20 nM
# HCVpp = HCVpp infection of primary human hepatocytes; type: cell-based, Hepatitis C virus; details: pretreatment of PHHs at non-cytotoxic concentrations
# CHIKVpp = CHIKVpp infection of Huh7.5.1 cells, luciferase assay; type: cell-based, Chikungunya virus; details: Huh7.5.1, Roc-A 10 nM, Fig. S3F
# [4] = compounds incubated with cells for a total of 3 h
# [5] = compounds incubated with cells for a total of 48 h
Molecule,TI (CC50/EC50) ([1]; 3 h incubation),"EC50 [1, 4]",CC50 (Huh7.5.1 cells; [4]),HCVcc infection / HCV entry inhibition (in words) [1],other results
"CONC(=O)[C@H]1[C@@H](O)[C@@]2(O)c3c(OC)cc(OC)cc3O[C@@]2(c2ccc(OC)cc2)[C@@H]1c1ccccc1 [Compound E2, (-)-NH hydroxamate]",,,,,anti-HCV activity by time of addition (HCVcc-Luc): appeared to inhibit HCV no matter when added
(±)-aglaroxin C [(±) Aglaroxin C (C10)],100,100 nM,10000 nM,,"anti-HCV activity by time of addition (HCVcc-Luc): maximal anti-HCV activity when added together with the virus but lost its activity when added 3 h after the infection was initiated; TI (CC50/EC50) ([1]; 48 h incubation): 500; half-maximum effective concentrations (EC50), in words ([1]; JFH-1 genotype 2a infectious virus in cell culture): picomolar; EC50 [1, 5]: 0.04 nM; CC50 (Huh7.5.1 cells; [5]): 20 nM"
(+)-rocaglamide [(+) Roc-A],,> 200000 nM,300000 nM,,
"COc1ccc([C@@]23Oc4cc(OC)cc(OC)c4[C@]2(O)[C@H](O)[C@H](C(=O)N(C)C)[C@H]3c2ccccc2)cc1 [Roc-A, rocaglamide A]",,,,significantly reduced,"half-life at 1 µM [2]: 37 min; HCV RNA replication or protein translation [3]: did not inhibit HCV RNA replication or protein translation; PHB1, 2, Ras and CRaf total protein level (PHB1, PHB2, CRaf, Ras): decreased PHB1, 2, Ras, and CRaf at the total protein level; PHB-CRaf interaction (PHB-CRaf interaction): disrupted the PHB-CRaf interaction; cell surface expression of PHB1 and 2 (cell surface PHB1 and 2): decreased the cell surface expression of PHB1 and 2; HCVpp entry (in words) (HCVpp): suppressed HCVpp entry; CHIKVpp infection (CHIKVpp): significantly reduced"
(-)-rocaglamide [(−) Roc-A],50,1000 nM,50000 nM,stronger inhibition on HCV entry than the (+) enantiomer,"TI (CC50/EC50) ([1]; 48 h incubation): 75; EC50 [1, 5]: 4 nM; CC50 (Huh7.5.1 cells; [5]): 300 nM"
(-)-aglaroxin C [(−)-Aglaroxin C],60a,200 nM,12000 nM,active enantiomer for HCV viral entry inhibition,
(+)-aglaroxin C,5a,20000 nM,100000 nM,,
